STAT1 act = activators of IFN-gamma induced STAT1 signaling; NIH 3T3 STAT1-luciferase reporter, luminescence; 100% = IFN-gamma alone, no compound; activation (% of control), % at 5.5 µM; 200,000 compounds, 2.6% hits; AID 932;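 active = activation above the screen-wide mean activation plus 3 SD, cut at about 130% in these data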;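 note: raw ratio to IFN-gamma control signal so 100% means no change and 0% no light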
Cl transport mod = modulators of human KCC2 chloride dependent transport. 190,000 compounds, 2.2% hits. Q9H2X9. B-score of Tl+ flux slope (higher = more flux/activation; lower = inhibition) at 10 µM. AID 1456. KCC2 cells, thallium flux FluoZin-2 fluorescence;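 active = thallium flux slope and its plate-corrected score both differing from the plate sample mean at a set confidence after two filtering rounds, in either direction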;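 note: slope of fluorescence scaled to starting intensity during 10 to 20 s after thallium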
STAT1 blocker = reduces IFN-gamma driven STAT1 reporter signal; AID 920; 200,000 compounds, 0.35% hits; inhibition, % at 5.5 µM; NIH 3T3 STAT1-luciferase reporter, luminescence;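 active = inhibition above a set limit, the mean inhibition across all tested compounds plus 3 SD, cut at about 34% in these data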;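 note: 0% = IFN-gamma with DMSO and 100% = IFN-gamma with 300 µM nifuroxazide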
HSV augment = increases HSV replication in cells. HSV replication augmentation in cells, fold increase. maximum fold increase. 220,000 compounds, 0.005% hits. AID 1956; in the data active = maximum fold increase above about 1.5; inconclusive = no clear call, values can overlap the other calls; tested in PC3 cells
STAT3 act = activators of IL-6 induced STAT3 signaling; U3A cells, IL-6 STAT3-luciferase reporter, luminescence; 100% = signal with IL-6 EC80 alone; activation (% of control), % at 5.6 µM; 190,000 compounds, 0.91% hits;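 active = activation above the screen-wide mean of compound activation plus 3 SD, cut at about 130% in these data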;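 note: 0% = background luminescence of wells with medium and substrate only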
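Material: human STAT1-deficient U3A cells with stable STAT3-luciferase reporter / Probe or stimulus: IL-6 stimulus at 33 ng/mL final / Schedule: 1 h compound pre-exposure, 6 h IL-6 stimulation, 37 °C / Technique: luminescence / Read-out basis: percent of IL-6-only median luminescence / Control set: IL-6-only high control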
STAT3 blocker = reduces IL-6 driven STAT3 reporter signal; U3A cells, IL-6 STAT3-luciferase reporter, luminescence; host cell line lacks STAT1; inhibition, % at 5.5 µM; 190,000 compounds, 0.89% hits; AID 862;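 active = inhibition above the mean inhibition across all screened compounds plus 3 SD, cut at about 44% in these data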;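 note: 0% = DMSO only wells and 100% = 100 µM nifuroxazide control wells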
KCC2 sec1 = KCC2 (human) modulation, secondary assay. shares compounds with Cl transport mod. HEK293-KCC2, thallium flux, FluoZin2 fluorescence; stronger effect = higher value. normalised thallium flux (F/F0 slope) at 10 µM. 3,700 compounds, 15% hits. AID 1713;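 active = thallium flux slope above the same plate's solvent-only control mean plus 3 SD; inconclusive = the two replicate wells disagree; inactive = no significant difference from solvent-only control wells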
KCC2 bumet counter = thallium flux persisting under bumetanide in KCC2 cells, counter-screen secondary assay. shares compounds with Cl transport mod. HEK293-KCC2 + bumetanide/ouabain, thallium flux FluoZin2; stronger effect = higher value. normalized thallium flux at 10 µM. 3,700 compounds, 49% hits. AID 1714;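 active = thallium entry rate above the same plate's blocked-transporter control wells by more than 3 SD; inconclusive = the two repeat wells disagree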;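 note: raw slope of fluorescence over initial fluorescence between 10 and 20 s after thallium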
KCC2 sec2 = confirmation of human KCC2 transport modulators; 3,700 compounds, 23% hits; HEK293-KCC2, thallium flux FluoZin2 fluorescence; actives lie on both sides; F/F0 rise rate, 10–20 s post-thallium; shares compounds with Cl transport mod; AID 1715; normalized thallium flux at 10 µM;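 active = thallium flux slope more than 3 SD above or below the plate's solvent-only control mean, mostly below; inconclusive = the two repeat wells disagreed; inactive = no significant shift from solvent-only controls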;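 note: raw slope with 0.1% DMSO as baseline and bumetanide as block control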
HEK counter1 = counter-screen for KCC2 modulators: effect in parental HEK293 cells | shares compounds with Cl transport mod | 3,700 compounds, 46% hits | thallium flux rate (normalised fluorescence) at 10 µM | AID 1716 | thallium flux FluoZin2, ouabain; baseline-ratio fluorescence slope, 10–20 s after thallium;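 active = thallium flux rate significantly above the same plate's solvent-only control wells, beyond their mean plus 3 SD; inconclusive = the two replicate wells gave conflicting results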
KCC2 ouabain = modulates human KCC2 on retest with ouabain. HEK293-KCC2, thallium flux FluoZin2 fluorescence; bidirectional: low = inhibitor, high = activator. 3,700 compounds, 48% hits. shares compounds with Cl transport mod. raw Tl+ flux slope (below DMSO = inhibition, above = activation) at 10 µM. AID 1717;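 active = thallium flux slope beyond 3 SD from same-plate DMSO control mean in most replicates, usually higher, sometimes lower; inconclusive = repeat tests gave conflicting results; inactive = no significant difference from controls in most replicates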;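 note: slope of initial-normalized fluorescence between seconds 10 and 20 after thallium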
HEK counter2 = counter-screen for KCC2 modulators: effect in parental HEK293 cells; shares compounds with Cl transport mod; thallium flux FluoZin-2 fluorescence slope; thallium flux slope at 10 µM; 3,700 compounds, 33% hits; AID 1718;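 active = thallium flux slope above the same plate's solvent-control mean plus 3 SD in both duplicate wells; inconclusive = duplicate wells that disagreed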;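 note: run without ouabain in cells lacking the KCC2 cotransporter; slope of fluorescence scaled to its starting value between 10 and 20 s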
* marks the source's active call; other numbers are inactive results; i = inactive; ? = inconclusive; nt = no result shown. A selection: hits, their analogues and other compounds. The true share with any hit is near 5.5%.

SMILES	STAT1 act	Cl transport mod	STAT1 blocker	HSV augment	STAT3 act	STAT3 blocker	KCC2 sec1	KCC2 bumet counter	KCC2 sec2	HEK counter1	KCC2 ouabain	HEK counter2
O=S(=O)(c1ccc(Cl)cc1)N(CCCN1CCOCC1)Cc1cccs1	100	nt	-2	i	99	4	0.017	0.0042	0.029	?	0.015	0.0099
CC1CN(S(=O)(=O)c2ccc(NC(=O)CCCN3C(=O)c4ccccc4C3=O)cc2)CC(C)O1 (centres undefined)	89	nt	12	i	100	2	nt	nt	nt	nt	nt	nt
O=C(CCSc1ccccc1)NCCSCc1ccccc1	103	-3.5*	-3	i	100	-2	?	0.0039	0.022*	?	0.013*	?
Cc1sc2nc(SCC(=O)OC(C)C)n(C)c(=O)c2c1C	103	nt	-3	i	88	21	0.0077	0.014*	0.035	0.015*	0.026*	0.018*
O=c1cc(-c2ccccc2)nc(SCc2ccc(F)cc2)[nH]1	92	3.9*	9	nt	104	4	0.0065	0.0048	0.027	0.0075	0.018	0.0099
COc1ccccc1CN1CCN(C(CC(C)C)c2nnnn2Cc2cccs2)CC1 (centres undefined)	nt	nt	nt	i	nt	nt	nt	nt	nt	nt	nt	nt
Cc1cc(C(=O)CSc2nc3ccccc3c(=O)[nH]2)c(C)n1CC1CCCO1 (centres undefined)	114	-1.7	-16	i	85	20	nt	nt	nt	nt	nt	nt
O=C(CSc1nnc(-c2ccncc2)o1)N1CCCC1	100	0.018	0	i	101	4	nt	nt	nt	nt	nt	nt
CCOC(=O)NNc1ccc2nonc2c1[N+](=O)[O-]	nt	13*	nt	i	nt	nt	0.007	0.013*	0.033	0.013*	0.024*	0.013*
CC1=CN2C(=N)/C(=C/c3ccc(Sc4ccc(C)cc4)o3)C(=O)N=C2S1	107	16*	-8	i	109	-10	0.0068	0.03*	?	0.042*	0.032*	0.021*
CCOc1ccc(N=c2scc(-c3ccccc3)n2CCO)cc1	112	-0.43	-13	i	90	17	nt	nt	nt	nt	nt	nt
CCC(=O)N1CCN(c2ccccc2NC(=O)c2cccc(C)c2)CC1	101	-0.057	-1	i	95	8	nt	nt	nt	nt	nt	nt
COCCN1C(=O)/C(=C/c2cc3c(cc2Br)OCO3)NC1=S	99	21*	-1	i	104	-2	0.0058	0.047*	0.041*	0.035*	0.041*	0.033*
O=C(NC(=S)NCCC1=CCCCC1)c1ccccc1Br	106	46*	-7	i	110	-12	?	0.041*	0.048*	0.039*	0.043*	0.025*
COc1ccc(-c2nnc(SCc3ncc(-c4ccccc4)o3)o2)cc1	105	-3*	-5	i	106	-5	0.0068	0.0047	?	0.0066	0.018	0.01
COc1cc(/C=N/NC(=O)c2cc(C)oc2C)ccc1O	99	0.47	0	i	102	-2	nt	nt	nt	nt	nt	nt
O=C(NCc1cccs1)c1cc(S(=O)(=O)N2CCCCC2)ccc1Cl	99	-0.81	-5	i	106	-6	nt	nt	nt	nt	nt	nt
COCc1cc(N2CCCCC2)nc(-c2ccccc2)n1	95	0.11	5	i	101	7	nt	nt	nt	nt	nt	nt
S=C(N/N=C/c1ccc(Cl)c(Cl)c1)Nc1ccccc1Cl	124	3.9*	-27	i	89	17	0.011	0.03*	0.035	0.016*	0.032*	0.012*
O=C(Cc1ccccc1)N/N=C/c1ccc([N+](=O)[O-])s1	93	nt	8	i	92	17	0.0078	?	0.031	?	0.02	?
NC(=O)c1nnn(-c2nonc2N)c1-c1ccc([N+](=O)[O-])cc1	100	-1.5	-2	i	106	-3	nt	nt	nt	nt	nt	nt
Cc1ccc(-c2nnc(SCC(N)=O)n2C)cc1	107	-0.14	-8	i	100	6	nt	nt	nt	nt	nt	nt
O=C(c1nc2ccccn2c1CNCCCn1cccn1)N1CCCC1	102	1.2	-4	i	104	8	nt	nt	nt	nt	nt	nt
Cc1[nH]c2ccc(CNS(=O)(=O)c3ccc(S(=O)(=O)N4CCOCC4)cc3)cc2c1C	93	-0.12	8	i	103	-5	nt	nt	nt	nt	nt	nt
Cc1c(Cl)cccc1-n1c(SCC(=O)NCc2cccs2)nnc1-c1ccncc1	103	-1.2	-3	i	110	-9	0.0099	0.0057	0.036	0.0097*	0.02	0.011
SMILES	STAT1 act	Cl transport mod	STAT1 blocker	HSV augment	STAT3 act	STAT3 blocker	KCC2 sec1	KCC2 bumet counter	KCC2 sec2	HEK counter1	KCC2 ouabain	HEK counter2
CCCCn1c(SCC(=O)NCc2ccccc2)nc2ccc(N3CCOCC3)cc2c1=O	108	4*	-8	i	100	3	0.007	0.016*	0.034	0.011*	?	?
S=C(Nc1cccc2ccccc12)NC1CCCCC1	121	-0.0035	-24	i	116	-18	nt	nt	nt	nt	nt	nt
Cc1nc2cc(C(=O)N3c4ccccc4CC3C)ccc2s1 (centres undefined)	85	nt	14	i	93	11	?	0.0058	0.029	0.0066	0.02*	?
O=C(COc1ccccc1-c1ccccc1)NN=C1CCCC1	104	-3.4*	-6	i	100	6	0.0071	0.0039	0.032	0.005*	0.018	0.0077*
COc1ccc(NC(=O)CC2C(=O)N(C)C(=S)N2Cc2ccc3c(c2)OCO3)cc1 (centres undefined)	106	7.3*	-6	i	100	0	0.0081	0.006	0.033	0.0041	0.019	0.012
C/C(=N/NC(=O)c1ccc2c(c1)OCO2)c1ccc(Br)s1	136*	6.3*	-41	i	97	6	0.01	0.015*	0.034	?	?	?
Cc1ccsc1/C=N/n1c(-c2ccccc2)n[nH]c1=S	101	9.8*	-1	i	88	18	0.014*	0.039*	0.036	0.015*	?	0.013*
Cc1cccc(C)c1OC(=O)CN(c1ccc(Cl)cc1)S(C)(=O)=O	89	-0.49	12	i	103	2	nt	nt	nt	nt	nt	nt
COc1ccc(/C=C/C(=O)NC(=S)NNC(=O)c2cc(OC)c(OC)c(OC)c2)cc1	nt	4.5*	nt	i	nt	nt	0.0094	?	0.032	0.0042	0.021	0.01

Screening results (PubChem)
